Results taken from ChEMBL document CHEMBL1128595, “Synthesis and biological activity of 7-alkylidenecephems” (J Med Chem, 1995).

Tests used:
Beta-lactamase [1] = molecular target: T1, Beta-lactamase (Enterobacter cloacae, UniProt P05364); test: The concentration of compound to inhibit beta-lactamase was measured on Enterobacter cloacae P99; type: functional
Beta-lactamase [2] = molecular target: T1, Beta-lactamase; test: The concentration of compound to inhibit beta-lactamase was measured on Enterobacter cloacae SC 12368; type: functional
Beta-lactamase TEM [3] = molecular target: T2, Beta-lactamase TEM (Escherichia coli, UniProt P62593); test: (§1) The concentration of compound to inhibit beta-lactamase was measured on Escherichia coli WC3310; type: functional
T2 sequence (P62593 whole entry): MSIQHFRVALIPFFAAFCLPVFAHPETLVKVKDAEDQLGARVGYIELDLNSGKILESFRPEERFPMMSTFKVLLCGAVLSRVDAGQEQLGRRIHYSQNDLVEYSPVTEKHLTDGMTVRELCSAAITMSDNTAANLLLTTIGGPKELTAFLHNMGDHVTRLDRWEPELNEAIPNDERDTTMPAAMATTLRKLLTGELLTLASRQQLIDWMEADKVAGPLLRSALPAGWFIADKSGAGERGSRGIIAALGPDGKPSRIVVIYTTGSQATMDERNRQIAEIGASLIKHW
How it was run: (§2)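 TEM-2 β-lactamase partially purified from E. coli W3310 (freeze-thaw lysis, DNase, Sephadex G-75 gel filtration). Enzyme preincubated with varied inhibitor in 50 mM phosphate buffer pH 7.2 at 25 °C for 10 min. Aliquot then diluted into nitrocefin (the more concentrated standard solution), and hydrolysis rate read at 482 nm.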

Beta-lactamase [4] = molecular target: T1, Beta-lactamase; test: The concentration of compound to inhibit Beta-lactamase was measured on Enterobacter cloacae P99; type: functional
Beta-lactamase TEM [5] = molecular target: T2, Beta-lactamase TEM; test: (§3) The concentration of compound to inhibit Beta-lactamase was measured on Escherichia coli WC3310; type: functional; how it was run: as §2
Beta-lactamase [6] = molecular target: T1, Beta-lactamase; test: The concentration of compound to inhibit Beta-lactamase was measured on Enterobacter cloacae SC 12368; type: functional
[7] = The pseudo second order rate constant of inhibition (k3'') was measured by using Kitz and Wilson method; type: ADME
How it was run: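 Kitz–Wilson analysis with E. cloacae P99 β-lactamase in 50 mM phosphate pH 7.2 at 25 °C. Enzyme incubated with five inhibitor concentrations (assay 2.8 × 10⁻⁸ to 1.4 × 10⁻⁷ M; enzyme 2.56 nM final). Aliquots taken at 30 s intervals over 5 min, diluted into nitrocefin (0.19 mM), absorbance at 482 nm read for 10 s. Reciprocal rate constants plotted against reciprocal inhibitor concentration.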

Beta-lactamase TEM [8] = molecular target: T2, Beta-lactamase TEM; test: as §1; type: functional; remark: listed apart in the source
How it was run: (§4)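 TEM-2 β-lactamase partially purified from E. coli W3310 (freeze-thaw lysis, DNase, Sephadex G-75 gel filtration). Enzyme preincubated with varied inhibitor in 50 mM phosphate buffer pH 7.2 at 25 °C for 10 min.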

Beta-lactamase TEM [9] = molecular target: T2, Beta-lactamase TEM; test: as §3; type: functional; how it was run: as §4; remark: listed apart in the source

T1 sequence (P05364 whole entry): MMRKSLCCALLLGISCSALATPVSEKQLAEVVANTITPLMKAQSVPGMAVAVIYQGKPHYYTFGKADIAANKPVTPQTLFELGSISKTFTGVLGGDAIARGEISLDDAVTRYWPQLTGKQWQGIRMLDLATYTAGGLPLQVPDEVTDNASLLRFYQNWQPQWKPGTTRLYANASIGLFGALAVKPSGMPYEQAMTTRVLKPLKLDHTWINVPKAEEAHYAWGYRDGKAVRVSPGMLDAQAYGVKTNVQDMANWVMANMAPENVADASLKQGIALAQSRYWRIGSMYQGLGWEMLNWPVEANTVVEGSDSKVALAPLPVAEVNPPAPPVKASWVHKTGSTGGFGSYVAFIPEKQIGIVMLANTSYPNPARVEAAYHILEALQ

In the case of `CC(=O)OCC1=C(C(=O)O)N2C(=O)/C(=C/C(C)(C)C)[C@H]2S(=O)(=O)C1`, the IC50 (Beta-lactamase [1]) is reported as over 20 µM, the IC50 (Beta-lactamase [2]) is reported as over 20 µM and the IC50 (Beta-lactamase TEM [3]) is reported as over 20 µM.
`CC(=O)OCC1=C(C(=O)O)N2C(=O)/C(=C/c3ccccn3)[C@H]2SC1` gave an IC50 (Beta-lactamase [4]) of over 20 µM, an IC50 (Beta-lactamase TEM [5]) of over 2 µM and an IC50 (Beta-lactamase [6]) of over 20 µM.
`CC(=O)OCC1=C(C(=O)O)N2C(=O)/C(=C/c3ccccc3)[C@H]2SC1` gave an IC50 (Beta-lactamase [4]) of over 20 µM, an IC50 (Beta-lactamase TEM [5]) of over 20 µM and an IC50 (Beta-lactamase [6]) of over 20 µM.
With `CC(=O)OCC1=C(C(=O)[O-])N2C(=O)/C(=C/c3ccccn3)[C@H]2S(=O)(=O)C1.[Na+]` the k3' [7] was 5.3e+06 L (M min)-1, the IC50 (Beta-lactamase [1]) was 0.025 µM and the IC50 (Beta-lactamase [2]) was 0.025 µM. It also gave an IC50 (Beta-lactamase TEM [8]) of 0.8 µM.
`CC(=O)OCC1=C(C(=O)O)N2C(=O)/C(=C/c3ccccc3)[C@H]2S(=O)(=O)C1` gave an IC50 (Beta-lactamase [1]) of 6.25 µM, an IC50 (Beta-lactamase [2]) of 6.8 µM and an IC50 (Beta-lactamase TEM [8]) of over 20 µM.
Work on `CC(=O)OCC1=C(C(=O)O)N2C(=O)/C(=C/C(=O)OC(C)(C)C)[C@H]2S(=O)(=O)C1` yielded an IC50 (Beta-lactamase [1]) of 7.8 µM, an IC50 (Beta-lactamase [2]) of 5.9 µM and an IC50 (Beta-lactamase TEM [8]) of 0.005 µM.
In the case of `CC(=O)OCC1=C(C(=O)O)N2C(=O)/C(=C/C(=O)OC(C)(C)C)[C@H]2SC1`, the IC50 (Beta-lactamase [4]) is reported as 2.5 µM, the IC50 (Beta-lactamase TEM [5]) is reported as over 20 µM and the IC50 (Beta-lactamase [6]) is reported as over 20 µM.
Work on `CC(=O)OCC1=C(C(=O)O)N2C(=O)/C(=C\Br)[C@H]2S(=O)(=O)C1` yielded an IC50 (Beta-lactamase [1]) of over 20 µM, an IC50 (Beta-lactamase [2]) of over 20 µM and an IC50 (Beta-lactamase TEM [3]) of over 20 µM.
In the case of `CC(=O)OCC1=C(C(=O)O)N2C(=O)/C(=C/CO)[C@H]2S(=O)(=O)C1`, the IC50 (Beta-lactamase [1]) is reported as over 20 µM, the IC50 (Beta-lactamase [2]) is reported as over 20 µM and the IC50 (Beta-lactamase TEM [3]) is reported as over 20 µM.
In the case of `CC(=O)OCC1=C(C(=O)[O-])N2C(=O)C(=C=CC(C)(C)C)[C@H]2S(=O)(=O)C1.[Na+]`, the k3' [7] is reported as 1.7e+06 L (M min)-1, the IC50 (Beta-lactamase [4]) is reported as 0.13 µM and the IC50 (Beta-lactamase TEM [5]) is reported as over 20 µM. The IC50 (Beta-lactamase [6]) was 0.26 µM.
For `CC(=O)OCC1=C(C(=O)O)N2C(=O)C(=C(Br)Br)[C@H]2SC1`, the IC50 (Beta-lactamase [4]) was over 20 µM, the IC50 (Beta-lactamase TEM [5]) was over 20 µM and the IC50 (Beta-lactamase [6]) was over 20 µM.
For `CC(=O)OCC1=C(C(=O)O)N2C(=O)C(=C(Br)Br)[C@H]2S(=O)(=O)C1`, the IC50 (Beta-lactamase [1]) was over 20 µM, the IC50 (Beta-lactamase [2]) was over 20 µM and the IC50 (Beta-lactamase TEM [8]) was over 20 µM.
`CC(=O)OCC1=C(C(=O)O)N2C(=O)C(=C(Cl)Cl)[C@H]2S(=O)(=O)C1` gave an IC50 (Beta-lactamase [1]) of over 20 µM, an IC50 (Beta-lactamase [2]) of over 20 µM and an IC50 (Beta-lactamase TEM [8]) of 8.3 µM.
With `CC(=O)OCC1=C(C(=O)O)N2C(=O)C(=C(Cl)Cl)[C@H]2SC1` the IC50 (Beta-lactamase [4]) was over 20 µM, the IC50 (Beta-lactamase TEM [5]) was over 20 µM and the IC50 (Beta-lactamase [6]) was over 20 µM.
In the case of `CC(=O)OCC1=C(C(=O)O)N2C(=O)/C(=C/C=O)[C@H]2SC1`, the IC50 (Beta-lactamase [4]) is reported as 8.2 µM, the IC50 (Beta-lactamase TEM [5]) is reported as over 20 µM and the IC50 (Beta-lactamase [6]) is reported as 16.5 µM.
Work on `CC(=O)OCC1=C(C(=O)O)N2C(=O)/C(=C/C(C)(C)C)[C@H]2SC1` yielded an IC50 (Beta-lactamase [1]) of over 20 µM, an IC50 (Beta-lactamase [2]) of over 20 µM and an IC50 (Beta-lactamase TEM [3]) of over 20 µM.
`CON(C)C(=O)/C=C1/C(=O)N2C(C(=O)O)=C(COC(C)=O)CS[C@H]12` gave an IC50 (Beta-lactamase [1]) of over 20 µM, an IC50 (Beta-lactamase [2]) of over 20 µM and an IC50 (Beta-lactamase TEM [8]) of over 20 µM.
Work on `CC(=O)OCC1=C(C(=O)O)N2C(=O)/C(=C\Br)[C@H]2SC1` yielded an IC50 (Beta-lactamase [4]) of over 20 µM, an IC50 (Beta-lactamase TEM [9]) of over 20 µM and an IC50 (Beta-lactamase [6]) of over 20 µM.
Work on `CC(=O)OCC1=C(C(=O)O)N2C(=O)/C(=C\c3ccccc3)[C@H]2S(=O)(=O)C1` yielded an IC50 (Beta-lactamase [1]) of over 20 µM, an IC50 (Beta-lactamase [2]) of over 20 µM and an IC50 (Beta-lactamase TEM [8]) of over 20 µM.
With `CC(=O)/C=C1/C(=O)N2C(C(=O)O)=C(COC(C)=O)CS[C@H]12` the IC50 (Beta-lactamase [4]) was over 20 µM, the IC50 (Beta-lactamase TEM [5]) was over 20 µM and the IC50 (Beta-lactamase [6]) was over 20 µM.
For `O=C([O-])[C@H]1/C(=C/CO)O[C@@H]2CC(=O)N21.[Na+]` [CLAVULANIC ACID (SODIUM)], the “k3'” value [7] was 799 L (M min)-1.
For `C[C@]1(Cn2ccnn2)[C@H](C(=O)[O-])N2C(=O)C[C@H]2S1(=O)=O.[Na+]` [TAZOBACTAM SODIUM], the k3' [7] was 74000 L (M min)-1.
